ChEMBL document CHEMBL3132763, “Repurposing human Aurora kinase inhibitors as leads for anti-protozoan drug discovery” (Medchemcomm, 2014)

Columns and labels:
Plasmodium falciparum [1] = experiment: Antiprotozoal activity against chloroquine-resistant Plasmodium falciparum C2B assessed as growth inhibition after 72 hrs by SYBR Green dye-based fluorescence assay; format: functional, organism-based
Plasmodium falciparum [2] = experiment: Antiprotozoal activity against chloroquine-resistant Plasmodium falciparum W2 assessed as growth inhibition after 72 hrs by SYBR Green dye-based fluorescence assay; format: functional, organism-based; settings: W2, 72 h
Method in brief: (§1)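 Laboratory strains (D6, TM91C235, W2) in long-term culture, late-ring/early-trophozoite stage, seeded into pre-dosed 384-well plates at 0.3% parasitemia and 2% hematocrit. Twelve two-fold dilutions from DMSO, final 0.5–10000 ng/ml, in duplicate or quadruplicate. Incubated 72 h at 37°C under 5% CO2/5% O2/90% N2. Lysis buffer with SYBR Green I (final 10x) added, then 24 h dark at room temperature. Fluorescence read; IC50/IC90 from sigmoidal variable-slope fit. Chloroquine 2000 ng/ml batch control.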

Plasmodium falciparum [3] = experiment: Antiprotozoal activity against chloroquine/mefloquine/pyrimethamine-resistant Plasmodium falciparum C235 assessed as growth inhibition after 72 hrs by SYBR Green dye-based fluorescence assay; format: functional, organism-based; settings: C235, 72 h; method in brief: as §1
[4] = Cytotoxicity against human HepG2 cells after 48 hrs by MTT assay; format: cell-based; settings: read-out: TC50
Method in brief: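 HepG2 cells in supplemented MEM, 9570 cells/well, plated overnight at 37°C. Twelve 1.6-fold dilutions in duplicate, 57–10,000 ng/ml, 48 h. MTT added for 1 h at room temperature in the dark; formazan dissolved in acidified isopropanol; absorbance read. IC50 by sigmoidal variable-slope nonlinear regression; mefloquine served as plate control.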

Plasmodium falciparum [5] = experiment: Antiprotozoal activity against Plasmodium falciparum D6 assessed as growth inhibition after 72 hrs by SYBR Green dye-based fluorescence assay; format: functional, organism-based; settings: D6, 72 h; method in brief: as §1
Leishmania major [6] = experiment: Antiprotozoal activity against intracellular amastigote stage of Leishmania major infected in mouse […] cells assessed as growth inhibition after 96 hrs by luciferase reporter gene assay; format: functional, organism-based
Method in brief: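 RAW 264.7 macrophages (10,000/well, DMEM/10% HIFBS, 24 h at 37°C) infected overnight with luciferase-expressing L. major promastigotes (100,000/well), then washed three times. Twelve two-fold dilutions in duplicate, final 0.5–10,000 ng/ml, 96 h at 37°C, 5% CO2. Luciferin added for 30 min; luminescence read. IC50 by sigmoidal variable-slope nonlinear regression.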

Leishmania major [7] = experiment: Antiprotozoal activity against promastigote stage of Leishmania major assessed as growth inhibition after 44 hrs by AlamarBlue staining-based fluorescence assay; format: functional, organism-based
Trypanosoma brucei = experiment: Antiprotozoal activity against Trypanosoma brucei 427 assessed as growth inhibition after 48 hrs by PrestoBlue-based fluorescence assay; format: functional, organism-based; settings: Trypanosoma brucei, 427, 48 h
Method in brief: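 T. brucei brucei strain 427 at 5 × 10^3 cells/well in HMI-9 with compound; 37°C, 5% CO2, 48 h. PrestoBlue added for a further 4 h; fluorescence read at ex 530 / em 590 nm.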

[8] = Selectivity ratio of TC50 for human HepG2 cells to EC50 for Plasmodium falciparum D6; format: ADME, cell-based

| Structure (SMILES) | EC50 (Plasmodium falciparum [1]) | EC50 (Plasmodium falciparum [2]) | EC50 (Plasmodium falciparum [3]) | CC50 at 48 h [4] | EC50 (Plasmodium falciparum [5]) | EC50 (Leishmania major [6]) | EC50 (Leishmania major [7]) | EC50 (Trypanosoma brucei) | selectivity ratio [8] |
| --- | --- | --- | --- | --- | --- | --- | --- | --- | --- |
| CC(=O)N1C(=O)/C(=C(\Nc2ccc(CN3CCCCC3)cc2)c2ccccc2)c2cc([N+](=O)[O-])ccc21 | 249 nM | 307 nM | 271 nM | > 6000 nM | 275 nM | 2040 nM | 1080 nM | 130 nM |  |
| CC(=O)N1C(=O)/C(=C(\Nc2ccc(CN3CCCCC3)cc2)c2ccccc2)c2cc(N)ccc21 | 210 nM | 241 nM | 243 nM | 1810 nM | 218 nM | > 4000 nM | > 4000 nM | 3250 nM |  |
| Nc1ccc2c(c1)/C(=C(/Nc1ccc(CN3CCCCC3)cc1)c1ccccc1)C(=O)N2 | 175 nM | 228 nM | 176 nM | > 6000 nM | 199 nM | > 4000 nM | 790 nM | 1160 nM |  |
| CS(=O)(=O)Nc1ccc2c(c1)/C(=C(/Nc1ccc(CN3CCCCC3)cc1)c1ccccc1)C(=O)N2 |  | 86 nM | 58 nM | 200 nM | 52 nM | > 4000 nM | 390 nM | 20 nM |  |
| O=C1Nc2ccc(NS(=O)(=O)c3ccccc3)cc2/C1=C(/Nc1ccc(CN2CCCCC2)cc1)c1ccccc1 | 82 nM | 144 nM | 120 nM | 3290 nM | 107 nM | 1910 nM | 850 nM | 10 nM |  |
| CC(=O)Nc1ccc2c(c1)/C(=C(/Nc1ccc(CN3CCCCC3)cc1)c1ccccc1)C(=O)N2 | 56 nM | 88 nM | 74 nM | > 6000 nM | 68 nM | > 4000 nM | 1520 nM | 150 nM |  |
| CCS(=O)(=O)Nc1ccc2c(c1)/C(=C/Nc1ccc(CN3CCCCC3)cc1)C(=O)N2 | 173 nM | 273 nM | 242 nM | 5000 nM | 241 nM | > 4000 nM | 2770 nM | 1320 nM |  |
| CCS(=O)(=O)Nc1ccc2c(c1)/C(=C(\C)Nc1ccc(CN3CCCCC3)cc1)C(=O)N2 | 1060 nM | 1260 nM | 1190 nM | > 6000 nM | 1360 nM | > 4000 nM | > 4000 nM | 3360 nM |  |
| CC/C(Nc1ccc(CN2CCCCC2)cc1)=C1/C(=O)Nc2ccc(NS(=O)(=O)CC)cc21 | 143 nM | 347 nM | 255 nM | > 6000 nM | 233 nM | > 4000 nM | 2800 nM | 1790 nM |  |
| CCCC/C(Nc1ccc(CN2CCCCC2)cc1)=C1/C(=O)Nc2ccc(NS(=O)(=O)CC)cc21 | 148 nM | 217 nM | 170 nM | > 6000 nM | 167 nM | > 4000 nM | 2600 nM | 1670 nM |  |
| CCS(=O)(=O)Nc1ccc2c(c1)/C(=C(/NC1CCN(C)CC1)c1ccccc1)C(=O)N2 | > 15000 nM | > 15000 nM | > 15000 nM | > 10000 nM | > 15000 nM | > 4000 nM | > 4000 nM | > 50000 nM |  |
| CCS(=O)(=O)Nc1ccc2c(c1)/C(=C(/Nc1ccccc1)c1ccccc1)C(=O)N2 | 117 nM | 143 nM | 118 nM | 4700 nM | 109 nM | > 4000 nM | > 4000 nM | 1440 nM | 50 |
| CCS(=O)(=O)Nc1ccc2c(c1)/C(=C(/Nc1ccc(C)cc1)c1ccccc1)C(=O)N2 | 1570 nM | 2490 nM | 1640 nM | 3100 nM | 1610 nM | > 4000 nM | 2600 nM | 370 nM |  |
| CCS(=O)(=O)Nc1ccc2c(c1)/C(=C(/Nc1ccc(CN3CCOCC3)cc1)c1ccccc1)C(=O)N2 |  | 77 nM | 31 nM | 1310 nM | 54 nM | 1680 nM | 940 nM | 100 nM |  |
| CCS(=O)(=O)Nc1ccc2c(c1)/C(=C(/Nc1ccc(N3CCCCC3)cc1)c1ccccc1)C(=O)N2 | 735 nM | 832 nM | 647 nM | > 6000 nM | 595 nM | > 4000 nM | 620 nM | 1530 nM |  |
| O=C1Nc2ccccc2/C1=C(/Nc1ccc(CN2CCCCC2)cc1)c1ccccc1 | 160 nM | 273 nM | 227 nM | > 6000 nM | 230 nM | > 4000 nM | 770 nM | 70 nM |  |
| CO[C@@H](C(=O)N1Cc2n[nH]c(NC(=O)c3ccc(N4CCN(C)CC4)cc3)c2C1)c1ccccc1 [DANUSERTIB] |  |  |  | 4000 nM | 857 nM |  | > 21000 nM |  |  |
| CCS(=O)(=O)Nc1ccc2c(c1)/C(=C(/Nc1ccc(CN3CCCCC3)cc1)c1ccccc1)C(=O)N2 [HESPERADIN] | 14 nM | 21 nM | 10 nM | < 200 nM | 10 nM | 2370 nM | 120 nM | 60 nM |  |
| Cc1cc(Nc2cc(N3CCN(C)CC3)nc(Sc3ccc(NC(=O)C4CC4)cc3)n2)n[nH]1 [TOZASERTIB] |  |  |  | 3300 nM | 838 nM |  | > 21000 nM | 10000 nM |  |
